Experimental data taken from ChEMBL document CHEMBL3576849, “De Novo Conception of Small Molecule Modulators Based on Endogenous Peptide Ligands: Pyrrolodiazepin-2-one γ-Turn Mimics That Differentially Modulate Urotensin II Receptor-Mediated Vasoconstriction ex Vivo” (J Med Chem, 2015).
Activity calls are given as the source filed them. The rule behind the calls is not given here.

Experiments:
[1] = target: T1, Urotensin-2 receptor (Rattus norvegicus) (UniProt P49684); experiment: Modulation of urotensin-2 receptor in Sprague-Dawley rat thoracic aortic ring assessed as urotensin-2 related peptide Emax for induction of aortic ring contraction at 15 uM preincubated for 15 mins followed by urotensin-2 related peptide addition (reference value: 132 +/- 4%)
T1 sequence (whole entry): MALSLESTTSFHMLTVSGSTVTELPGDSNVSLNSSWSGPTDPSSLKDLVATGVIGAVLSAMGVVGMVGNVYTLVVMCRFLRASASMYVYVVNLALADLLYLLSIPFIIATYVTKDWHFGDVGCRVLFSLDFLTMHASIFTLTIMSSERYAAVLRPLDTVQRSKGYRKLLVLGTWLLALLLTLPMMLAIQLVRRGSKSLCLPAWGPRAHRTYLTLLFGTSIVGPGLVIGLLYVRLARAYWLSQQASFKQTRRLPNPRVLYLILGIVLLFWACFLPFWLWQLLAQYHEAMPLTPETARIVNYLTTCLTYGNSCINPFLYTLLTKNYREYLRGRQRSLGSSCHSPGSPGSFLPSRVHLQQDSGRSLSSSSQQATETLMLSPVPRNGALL

[2] = target: T1, Urotensin-2 receptor (Rattus norvegicus); experiment: Agonist activity at urotensin-2 receptor in Sprague-Dawley rat thoracic aortic ring assessed as induction of aortic ring contraction at 10 to 100 uM
In short: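 Thoracic aortic rings from adult male Sprague-Dawley rats (250–300 g, killed by CO2 asphyxiation); analog added alone to the organ chamber at 10 or 100 µM to test for contraction. 40 mM KCl contractions served as control at start and end. Run at least in triplicate.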

[3] = target: T1, Urotensin-2 receptor (Rattus norvegicus); experiment: Modulation of urotensin-2 receptor in Sprague-Dawley rat thoracic aortic ring assessed as human urotensin-2 Emax for induction of aortic ring contraction at 15 uM preincubated for 15 mins followed by human urotensin-2 addition (reference value: 116 +/- 3%)
In short: (§1)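 Thoracic aortic rings from adult male Sprague-Dawley rats (250–300 g, killed by CO2). Rings were exposed to test compound for 15 min, then cumulative hUII concentration-response curves were run (10-10–3.10-6 M). Contraction is expressed as % of the 40 mM KCl response, with KCl given at the start and end. EC50/pEC50/Emax come from a variable-slope sigmoidal fit. At least triplicate.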

[4] = target: T2, Urotensin-2 receptor (Homo sapiens) (UniProt Q9UKP6); experiment: Effect on [125I]-human urotensin-2 binding to human urotensin-2 receptor expressed in CHO cells at 100 uM after 90 mins by gamma counting analysis relative to control; assay type: cell-based
T2 sequence (whole entry): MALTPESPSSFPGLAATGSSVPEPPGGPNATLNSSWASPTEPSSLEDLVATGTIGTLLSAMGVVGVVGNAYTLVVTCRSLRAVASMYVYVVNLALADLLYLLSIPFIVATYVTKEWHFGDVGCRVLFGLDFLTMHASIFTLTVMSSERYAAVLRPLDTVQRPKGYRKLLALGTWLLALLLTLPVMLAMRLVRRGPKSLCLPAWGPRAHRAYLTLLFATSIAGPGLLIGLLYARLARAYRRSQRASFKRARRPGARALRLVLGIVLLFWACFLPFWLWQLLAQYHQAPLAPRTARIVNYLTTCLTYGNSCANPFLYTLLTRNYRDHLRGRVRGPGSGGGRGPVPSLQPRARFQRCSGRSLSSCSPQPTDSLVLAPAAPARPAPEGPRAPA
In short: (§2)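 Whole CHO cells stably expressing human UT, plated at 150,000 cells/well, incubated with test compound (100 µM) and 0.2 nM 125I-hUII for 90 min at room temperature. Cells were washed and lysed, and bound radioactivity was gamma-counted. Results are % of specific binding without competitor. Non-specific binding was defined with 10 µM hUII. At least triplicate; mean ± S.E.M.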

[5] = target: T1, Urotensin-2 receptor (Rattus norvegicus); experiment: Modulation of urotensin-2 receptor in Sprague-Dawley rat thoracic aortic ring assessed as human urotensin-2 Emax for induction of aortic ring contraction at 10 uM preincubated for 15 mins followed by human urotensin-2 addition (reference value: 116 +/- 3%); in short: as §1
[6] = target: T1, Urotensin-2 receptor (Rattus norvegicus); experiment: Modulation of urotensin-2 receptor in Sprague-Dawley rat thoracic aortic ring assessed as urotensin-2 related peptide Emax for induction of aortic ring contraction at 10 uM preincubated for 15 mins followed by urotensin-2 related peptide addition (reference value: 132 +/- 4%)
[7] = target: T2, Urotensin-2 receptor (Homo sapiens); experiment: Induction of [125I]-human urotensin-2 binding to human urotensin-2 receptor expressed in CHO cells at 100 uM after 90 mins by gamma counting analysis relative to control; assay type: cell-based; in short: as §2
[8] = target: T1, Urotensin-2 receptor (Rattus norvegicus); experiment: Modulation of urotensin-2 receptor in Sprague-Dawley rat thoracic aortic ring assessed as human urotensin-2 Emax for induction of aortic ring contraction at 11 uM preincubated for 15 mins followed by human urotensin-2 addition (reference value: 116 +/- 3%)
[9] = target: T1, Urotensin-2 receptor (Rattus norvegicus); experiment: Modulation of urotensin-2 receptor in Sprague-Dawley rat thoracic aortic ring assessed as urotensin-2 related peptide Emax for induction of aortic ring contraction at 11 uM preincubated for 15 mins followed by urotensin-2 related peptide addition (reference value: 132 +/- 4%)
[10] = target: T2, Urotensin-2 receptor (Homo sapiens); experiment: Displacement of [125I]-human urotensin-2 from human urotensin-2 receptor expressed in CHO cells at 100 uM after 90 mins by gamma counting analysis relative to control; assay type: cell-based
In short: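 Incubated 90 min at room temperature with 100 µM compound plus 0.2 nM 125I-hUII (chloramine-T labelled). Cells washed and lysed, bound radioactivity gamma-counted. Reported as % of specific binding without competitor; nonspecific binding defined with 10 µM hUII. At least triplicate.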

[11] = target: T1, Urotensin-2 receptor (Rattus norvegicus); experiment: Modulation of urotensin-2 receptor in Sprague-Dawley rat thoracic aortic ring assessed as urotensin-2 related peptide Emax for induction of aortic ring contraction at 14 uM preincubated for 15 mins followed by urotensin-2 related peptide addition (reference value: 132 +/- 4%)
[12] = target: T1, Urotensin-2 receptor (Rattus norvegicus); experiment: Modulation of urotensin-2 receptor in Sprague-Dawley rat thoracic aortic ring assessed as human urotensin-2 Emax for induction of aortic ring contraction at 14 uM preincubated for 15 mins followed by human urotensin-2 addition (reference value: 116 +/- 3%)
[13] = target: T1, Urotensin-2 receptor (Rattus norvegicus); experiment: Modulation of urotensin-2 receptor in Sprague-Dawley rat thoracic aortic ring assessed as human urotensin-2 Emax for induction of aortic ring contraction at 8 uM preincubated for 15 mins followed by human urotensin-2 addition (reference value: 116 +/- 3%); in short: as §1
[14] = target: T1, Urotensin-2 receptor (Rattus norvegicus); experiment: Modulation of urotensin-2 receptor in Sprague-Dawley rat thoracic aortic ring assessed as urotensin-2 related peptide Emax for induction of aortic ring contraction at 8 uM preincubated for 15 mins followed by urotensin-2 related peptide addition (reference value: 132 +/- 4%)
Rattus norvegicus = species: Rattus norvegicus; experiment: Modulation of […] in Sprague-Dawley rat thoracic aortic ring assessed as change in human endothelin-1-induced aortic ring contraction at 1.4 x 10^-5 M
[15] = target: T1, Urotensin-2 receptor (Rattus norvegicus); experiment: Modulation of urotensin-2 receptor in Sprague-Dawley rat thoracic aortic ring assessed as reduction of human urotensin-2-induced aortic ring contraction preincubated for 15 mins followed by human urotensin-2 addition
[16] = target: T1, Urotensin-2 receptor (Rattus norvegicus); experiment: Noncompetitive antagonist activity at urotensin-2 receptor in Sprague-Dawley rat thoracic aortic ring assessed as reduction in human urotensin-2-induced response at 4 uM by double reciprocal plot analysis
[17] = target: T1, Urotensin-2 receptor (Rattus norvegicus); experiment: Modulation of urotensin-2 receptor in Sprague-Dawley rat thoracic aortic ring assessed as human urotensin-2 Emax for induction of aortic ring contraction at 1 uM preincubated for 15 mins followed by human urotensin-2 addition (reference value: 116 +/- 3%)
[18] = target: T1, Urotensin-2 receptor (Rattus norvegicus); experiment: Modulation of urotensin-2 receptor in Sprague-Dawley rat thoracic aortic ring assessed as human urotensin-2 Emax for induction of aortic ring contraction at 4 uM preincubated for 15 mins followed by human urotensin-2 addition (reference value: 116 +/- 3%)

Activity [2] | inhibition [10] [%] | Compound | Activity [4] | Emax [5] [%] | Emax [6] [%] | other results
inactive | – | NCCC[C@@H]1N[C@H](c2ccc(-c3ccccc3)cc2)c2[nH]c(C(=O)O)cc2N(CCc2ccc(O)cc2)C1=O | inactive | – | – | Emax [8]: 162%; Emax [9]: 139%
inactive | – | NCCCC[C@@H]1N[C@@H](c2ccc(-c3ccccc3)cc2)c2[nH]c(C(=O)O)cc2N(CCc2ccc(O)cc2)C1=O | inactive | – | – | Emax [11]: 113%; Emax [12]: 121%
inactive | 25 | NCCCC[C@@H]1N[C@@H](c2ccc3ccccc3c2)c2[nH]c(C(=O)O)cc2N(CCc2ccc(O)cc2)C1=O | – | 194 | 107 | –
inactive | 25 | NCCCC[C@@H]1N[C@H](c2ccc3ccccc3c2)c2[nH]c(C(=O)O)cc2N(CCc2ccc(O)cc2)C1=O | – | 175 | 217 | –
inactive | 25 | NCCC[C@@H]1N[C@H](c2cccc3ccccc23)c2[nH]c(C(=O)O)cc2N(CCc2ccc(O)cc2)C1=O | – | 139 | 210 | –
inactive | 25 | NCCCC[C@@H]1N[C@H](c2ccc(-c3ccccc3)cc2)c2[nH]c(C(=O)O)cc2N(CCc2ccc(O)cc2)C1=O | – | – | – | Activity (Rattus norvegicus): inactive; Emax [11]: 185%; Activity [15]: Dose-dependent effect; Kb [16]: 2900 nM; pKb [16]: 5.54; Emax [12]: 0%; Emax [17]: 92%; Emax [18]: 63%

More lines, now with the values behind:

Compound | Activity [2] | inhibition [10] [%] | Activity [4] | Emax [5] [%] | Emax [6] [%] | other results
NCCCC[C@@H]1N=C(c2ccc(-c3ccccc3)cc2)c2[nH]c(C(=O)O)cc2N(CCc2ccc(O)cc2)C1=O | inactive | – | inactive | – | – | Emax [1]: 110%; Emax [3]: 128%
NCCC[C@@H]1N=C(c2cccc3ccccc23)c2[nH]c(C(=O)O)cc2N(CCc2ccc(O)cc2)C1=O | inactive | – | inactive | 74 | 46 | –
NCCC[C@@H]1N=C(c2ccc3ccccc3c2)c2[nH]c(C(=O)O)cc2N(CCc2ccc(O)cc2)C1=O | inactive | – | inactive | 70 | 142 | –
NCCC[C@@H]1N=C(c2ccc(-c3ccccc3)cc2)c2[nH]c(C(=O)O)cc2N(CCc2ccc(O)cc2)C1=O | inactive | – | – | 97 | 93 | Activity [7]: 117%
NCCC[C@@H]1N[C@@H](c2cccc3ccccc23)c2[nH]c(C(=O)O)cc2N(CCc2ccc(O)cc2)C1=O | inactive | 25 | – | 148 | 238 | –
NCCCC[C@@H]1N=C(c2ccc3ccccc3c2)c2[nH]c(C(=O)O)cc2N(CCc2ccc(O)cc2)C1=O | inactive | – | inactive | 80 | 51 | –
NCCCC[C@@H]1N=C(c2cccc3ccccc23)c2[nH]c(C(=O)O)cc2N(CCc2ccc(O)cc2)C1=O | inactive | – | inactive | – | – | Emax [13]: 123%; Emax [14]: 60%
